# Experimental data from ChEMBL document CHEMBL4138132, “Design, synthesis and biological evaluation of substituted aminopyridazin-3(2H)-ones as G0/G1-phase arresting agents with apoptosis-inducing activities” (Eur J Med Chem, 2017).
# pIC50: −log10 of the molar value.
# Tests used:
# K562 = assay: Antiproliferative activity against human K562 cells after 48 hrs by MTT assay; type: functional; conditions: K562, 48 h
# In short: (§1)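 MTT read-out after 48 h incubation. GI50 taken as the concentration giving 50% growth inhibition relative to untreated controls. Fluorouracil served as positive control.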
# [1] = Inhibition of PDE4 (unknown origin) using FAM-Cyclic-3',5'-AMP as substrate after 1 hr by fluorescence polarization assay; set-up: species or system Homo sapiens
# In short: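 Each compound was tested at nine concentrations spanning 10^-8 to 10^-4 M, with rolipram as positive control. IC50 was obtained by nonlinear regression of the inhibition curves.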
# SH-SY5Y [2] = assay: Antiproliferative activity against human SH-SY5Y cells after 48 hrs by MTT assay; type: functional; in short: as §1
# AGS = assay: Antiproliferative activity against human AGS cells after 48 hrs by MTT assay; type: functional; in short: as §1
# SH-SY5Y [3] = assay: Cell cycle arrest in human SH-SY5Y cells assessed as accumulation at G2/M-phase at 20 uM after 48 hrs by propidium iodide staining based flow cytometry (reference value: 12.13 +/- 0.7%); type: functional
# SH-SY5Y [4] = assay: Cell cycle arrest in human SH-SY5Y cells assessed as accumulation at S-phase at 20 uM after 48 hrs by propidium iodide staining based flow cytometry (reference value: 40.2 +/- 1.8%); type: functional
# SH-SY5Y [5] = assay: Cell cycle arrest in human SH-SY5Y cells assessed as accumulation at G0/G1 phase at 20 uM after 48 hrs by propidium iodide staining based flow cytometry (reference value: 47.67 +/- 1.1%); type: functional
# SH-SY5Y [6] = assay: Cell cycle arrest in human SH-SY5Y cells assessed as accumulation at S-phase at 10 uM after 48 hrs by propidium iodide staining based flow cytometry (reference value: 40.2 +/- 1.8%); type: functional
# SH-SY5Y [7] = assay: Cell cycle arrest in human SH-SY5Y cells assessed as accumulation at G0/G1 phase at 10 uM after 48 hrs by propidium iodide staining based flow cytometry (reference value: 47.67 +/- 1.1%); type: functional
# SH-SY5Y [8] = assay: Cell cycle arrest in human SH-SY5Y cells assessed as accumulation at G0/G1 phase at 5 uM after 48 hrs by propidium iodide staining based flow cytometry (reference value: 47.67 +/- 1.1%); type: functional
# SH-SY5Y [9] = assay: Induction of apoptosis in human SH-SY5Y cells assessed as late apoptotic cells at 20 uM after 48 hrs by Annexin V-FITC/propidium iodide staining based flow cytometry (reference value: 3.68%); type: functional
# In short: (§2)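 SH-SY5Y cells treated 48 h at 10 or 20 µM, then stained with Annexin V-FITC and propidium iodide and analysed by flow cytometry. Quadrants were scored as live, early apoptotic, late apoptotic and necrotic. DMSO served as control. Values are means of three independent experiments. Significance was tested versus control.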
# SH-SY5Y [10] = assay: Induction of apoptosis in human SH-SY5Y cells assessed as increase in late apoptotic cells after 48 hrs by Annexin V-FITC/propidium iodide staining based flow cytometry; type: functional, cell-based; in short: as §2
# SH-SY5Y [11] = assay: Induction of apoptosis in human SH-SY5Y cells assessed as necrotic cells at 20 uM after 48 hrs by Annexin V-FITC/propidium iodide staining based flow cytometry (reference value: 5.06%); type: functional; in short: as §2
# SH-SY5Y [12] = assay: Induction of apoptosis in human SH-SY5Y cells assessed as live cells at 10 uM after 48 hrs by Annexin V-FITC/propidium iodide staining based flow cytometry (reference value: 89.95%); type: functional; in short: as §2
# SH-SY5Y [13] = assay: Cell cycle arrest in human SH-SY5Y cells assessed as accumulation at G2/M-phase at 5 uM after 48 hrs by propidium iodide staining based flow cytometry (reference value: 12.13 +/- 0.7%); type: functional
# SH-SY5Y [14] = assay: Induction of apoptosis in human SH-SY5Y cells assessed as late apoptotic cells at 10 uM after 48 hrs by Annexin V-FITC/propidium iodide staining based flow cytometry (reference value: 3.68%); type: functional; in short: as §2
# SH-SY5Y [15] = assay: Induction of apoptosis in human SH-SY5Y cells assessed as necrotic cells at 10 uM after 48 hrs by Annexin V-FITC/propidium iodide staining based flow cytometry (reference value: 5.06%); type: functional; in short: as §2
# SH-SY5Y [16] = assay: Cell cycle arrest in human SH-SY5Y cells assessed as accumulation at S-phase at 5 uM after 48 hrs by propidium iodide staining based flow cytometry (reference value: 40.2 +/- 1.8%); type: functional
# SH-SY5Y [17] = assay: Induction of apoptosis in human SH-SY5Y cells assessed as live cells at 20 uM after 48 hrs by Annexin V-FITC/propidium iodide staining based flow cytometry (reference value: 89.95%); type: functional; in short: as §2
# SH-SY5Y [18] = assay: Induction of apoptosis in human SH-SY5Y cells assessed as early apoptotic cells at 20 uM after 48 hrs by Annexin V-FITC/propidium iodide staining based flow cytometry (reference value: 1.3%); type: functional; in short: as §2
# SH-SY5Y [19] = assay: Cell cycle arrest in human SH-SY5Y cells assessed as accumulation at G0/G1-phase after 48 hrs by propidium iodide staining based flow cytometry; type: functional
# SH-SY5Y [20] = assay: Cell cycle arrest in human SH-SY5Y cells assessed as accumulation at G2/M-phase at 10 uM after 48 hrs by propidium iodide staining based flow cytometry (reference value: 12.13 +/- 0.7%); type: functional
# SH-SY5Y [21] = assay: Induction of apoptosis in human SH-SY5Y cells assessed as early apoptotic cells at 10 uM after 48 hrs by Annexin V-FITC/propidium iodide staining based flow cytometry (reference value: 1.3%); type: functional; in short: as §2
Compound,GI50 (K562),pIC50 [1],GI50 (SH-SY5Y [2]),GI50 (AGS),other results
COc1ccccc1OCCNc1ccc(=O)n(Cc2ccc(OC)c(OC3CCCC3)c2)n1,28 µM,< 4.00,> 100 µM,> 100 µM,
COc1ccccc1OCCNc1ccc(=O)n(Cc2ccc(OC)c(OCC3CC3)c2)n1,16.6 µM,< 4.00,10.5 µM,45.8 µM,
COc1ccc(Cn2nc(NCCOc3ccccc3OC)ccc2=O)cc1Br,> 100 µM,4.36,> 100 µM,> 100 µM,
COc1ccccc1OCCNc1ccc(=O)n(Cc2ccc(OC(F)F)c(OC3CCCC3)c2)n1,9.1 µM,4.91,9.3 µM,23.6 µM,Activity (SH-SY5Y [3]): 6.87%; Activity (SH-SY5Y [4]): 29.58%; Activity (SH-SY5Y [5]): 63.55%; Activity (SH-SY5Y [6]): 30.16%; Activity (SH-SY5Y [7]): 62.1%; Activity (SH-SY5Y [8]): 53.22%; Activity (SH-SY5Y [9]): 18.54%; Activity (SH-SY5Y [10]): Dose-dependent effect; Activity (SH-SY5Y [11]): 8.18%; Activity (SH-SY5Y [12]): 84.34%; Activity (SH-SY5Y [13]): 10.34%; Activity (SH-SY5Y [14]): 8.05%; Activity (SH-SY5Y [15]): 4.48%; Activity (SH-SY5Y [16]): 36.44%; Activity (SH-SY5Y [17]): 64.46%; Activity (SH-SY5Y [18]): 8.82%; Activity (SH-SY5Y [19]): Dose-dependent effect; Activity (SH-SY5Y [20]): 7.74%; Activity (SH-SY5Y [21]): 3.12%
COc1ccccc1OCCNc1cnn(Cc2ccc(OC)c(-c3cccc(Cl)c3)c2)c(=O)c1Cl,> 100 µM,< 4.00,> 100 µM,> 100 µM,
COc1ccccc1OCCNc1cnn(Cc2ccc(OC(F)F)c(OC3CCCC3)c2)c(=O)c1Cl,> 100 µM,4.41,> 100 µM,> 100 µM,
COc1ccccc1OCCNc1cnn(Cc2ccc(OC)c(OC3CCCC3)c2)c(=O)c1Cl,> 100 µM,4.67,23.3 µM,> 100 µM,
COc1ccc(C2CNC(=O)C2)cc1OC1CCCC1 (stereo not given) [ROLIPRAM],,6.30,,,
COc1ccc(Cn2ncc(NCCOc3ccccc3OC)c(Cl)c2=O)cc1OC,> 100 µM,4.14,33.1 µM,> 100 µM,
COc1ccccc1OCCNc1cnn(Cc2ccc(OC)c(OCC3CC3)c2)c(=O)c1Cl,> 100 µM,4.34,37.9 µM,> 100 µM,
COc1ccc(Cn2nc(NCCOc3ccccc3OC)ccc2=O)cc1OC,> 100 µM,4.17,> 100 µM,> 100 µM,
COc1ccccc1OCCNc1cnn(Cc2ccc(OC(F)F)c(OCC3CC3)c2)c(=O)c1Cl,67.6 µM,< 4.00,> 100 µM,> 100 µM,
O=c1[nH]cc(F)c(=O)[nH]1 [FLUOROURACIL],18.5 µM,,11.9 µM,24.6 µM,
COc1ccccc1OCCNc1ccc(=O)n(Cc2ccc(OC(F)F)c(OCC3CC3)c2)n1,60.9 µM,4.82,6.3 µM,24.4 µM,Activity (SH-SY5Y [3]): 14.64%; Activity (SH-SY5Y [4]): 22.75%; Activity (SH-SY5Y [5]): 62.61%; Activity (SH-SY5Y [6]): 33.81%; Activity (SH-SY5Y [7]): 55.6%; Activity (SH-SY5Y [8]): 52.15%; Activity (SH-SY5Y [9]): 10.62%; Activity (SH-SY5Y [10]): Dose-dependent effect; Activity (SH-SY5Y [11]): 6.69%; Activity (SH-SY5Y [12]): 85.22%; Activity (SH-SY5Y [13]): 12.98%; Activity (SH-SY5Y [14]): 7.43%; Activity (SH-SY5Y [15]): 4.6%; Activity (SH-SY5Y [16]): 34.87%; Activity (SH-SY5Y [17]): 78.53%; Activity (SH-SY5Y [18]): 4.16%; Activity (SH-SY5Y [19]): Dose-dependent effect; Activity (SH-SY5Y [20]): 10.59%; Activity (SH-SY5Y [21]): 2.74%
